Screening data deposited in PubChem by several laboratories.
Compounds with a hit are over-represented: about 3.4% of the library has one in this group of screens.
LANA-H2A inh: blockers of LANA interaction with H2A/H2B – biochemical, FP readout, HTS, primary screen; inhibition, % (test concentration not listed); Protein LANA1 (Human herpesvirus 8 type P (isolate GK18)), Q9QR71; 320,000 compounds, 0.6% hits; cell-free LANA-H2A/H2B peptide, fluorescence polarization; in the data active = inhibition mostly above about 10%, no sharp cut-off; inactive = mostly below about 6.7%
TAAR1 antag: human TAAR1 antagonists, primary screen, Fluo-8 calcium fluorescence, CHO RD-HGA16 cells. Trace amine-associated receptor 1 (Homo sapiens), Q96RJ0. antagonist. inhibition, % at 3 µM. 360,000 compounds, 1.5% hits;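 active = inhibition above a per-plate cutoff, the mean inhibition of test compounds on that plate plus 3 SD, cut at about 49% in these data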
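Assay system: RD-HGA16 CHO cells with stable hTAAR1 and Gα16 / Reagent: EC80 β-phenethylamine stimulus / Doses: 3 µM, single point / Timing: dye loading 75 min at 37 °C, then 30 min room temperature / Measured by: Fluo-8 intracellular calcium dye fluorescence, real-time kinetic reads / Controls: vehicle wells and EC80 agonist wells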
TAAR1 ag: human TAAR1 agonists, primary screen, Fluo-8 calcium fluorescence, CHO RD-HGA16 cells; Trace amine-associated receptor 1 (Homo sapiens), Q96RJ0; 360,000 compounds, 0.99% hits; vehicle wells 0%, saturating PEA agonist 100%; activation, % at 3 µM;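 active = activation above the mean activation of all test compounds in the run plus 3 SD, cut at about 38% in these data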
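Repeats: no replicates (n 1) | Material: CHO-derived RD-HGA16 cells with stable Gα16 and human TAAR1 | Technique: Kinetic Fluo-8 calcium fluorescence | Schedule: 17-24 h seeding, 75 min 37 °C dye, 30 min RT | Evaluation: % activation from peak over basal fluorescence ratio, DMSO-to-PEA scaled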
GPR7 antag: GPR7 receptor antagonists, primary screen, cell-based, fluorescence, single concentration; Neuropeptides B/W receptor type 1 (Homo sapiens), P48145; GPR7-expressing cells, fluorescence antagonist assay; inhibition, % at 4.4 µM; 290,000 compounds, 1.1% hits; AID 1861, 2009; in the data active = inhibition above about 16%, passing the limit was not always enough;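 note: cells stimulated with the agonist NPW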
zfTRPN1 agonist: zebrafish TRPN1 channel agonists, primary screen, cell-based, HEK293, calcium fluorescence; transient receptor potential cation channel N1 (TRPN1/NompC), Danio rerio; HEK293 zebrafish TRPN1-YFP, Fluo-8 calcium fluorescence; 100% = response to 87 µM carbachol; activation, % at 3 µM; AID 1424, 2008; 220,000 compounds, 0.18% hits;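 active = activation above its plate's cutoff, the mean activation of test wells on that plate plus 3 SD, cut at about 19% in these data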
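Material: zebrafish TRPN1-YFP in HEK293 cells. Doses: one dose of 3 µM, 0.3% DMSO. Incubation: dye 1 h 37 °C plus 30 min RT. Measured by: intracellular calcium fluorescence with Fluo-8.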
TRPML3 agonist: human TRPML3 channel agonists, primary screen, cell-based, HEK293 TRPML3-YFP, Fluo-8 calcium fluorescence, 3 µM. 220,000 compounds, 0.29% hits. 100% = the carbachol control signal. activation, % at 3 µM;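 active = activation above its plate's cutoff, the mean activation of the plate's test wells plus 3 SD, cut at about 12% in these data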
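Material: HEK293 cells stably carrying human TRPML3-YFP; compound dosing: single dose, 3 µM final nominal compound, 0.3% DMSO final; incubation: 1-h 37 °C dye load, 5-s basal, 120-s post-compound reads; technique: Fluo-8 intracellular calcium fluorescence, excitation 470-495 nm, emission 515-575 nm; read-out basis: percent activation from peak-to-basal fluorescence ratio, scaled between DMSO and carbachol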
GPR7 antag conf: GPR7 receptor antagonists, confirmation, cell-based, fluorescence, single concentration; shares compounds with GPR7 antag; GPR7-expressing cells, calcium fluorescence antagonist mode; inhibition, % at 4.4 µM; 2,400 compounds, 52% hits; AID 1952, 2009; in the data active = inhibition above about 24%;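 note: stimulated with the GPR7 agonist NPW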
MCHR1 antagonist: MCHR1 antagonists in cells, counter-screen for GPR7 antagonist project, cell-based, fluorescence, human; inhibition, % at 4.4 µM; MCHR1-expressing cells, fluorescence antagonist assay; AID 2148, 2009; shares compounds with GPR7 antag; 2,400 compounds, 62% hits; in the data active = inhibition above about 22%
Of the large screens only hits and unclear results are named; the others gave an inactive call (follow-up assays come after a bar, where shown).

NC(=S)N/N=C/c1c(O)ccc2ccccc12	GPR7 antag 23 | GPR7 antag conf inactive | MCHR1 antagonist inactive
CCOC(=O)C1CCN(S(=O)(=O)c2ccc(CC)cc2)CC1	GPR7 antag 21 | GPR7 antag conf inactive | MCHR1 antagonist 25
CC(=O)N1CCN(c2ccc(N3CCN(C(C)=O)[C@@H](C)C3)c(C)c2)[C@@H](C)C1	none (no result: LANA-H2A inh, GPR7 antag, zfTRPN1 agonist, TRPML3 agonist)
COC(=O)C1=COC(OC2OC(CO)C(O)C(O)C2O)C2C(C)CC(=O)C12 (stereo not given)	none (no result: LANA-H2A inh, GPR7 antag, zfTRPN1 agonist, TRPML3 agonist)
CCSc1n[nH]c(=O)n1C	none (no result: LANA-H2A inh, GPR7 antag, zfTRPN1 agonist, TRPML3 agonist)
COc1ccc(OCC(=O)Nc2c(C(=O)N(CCN(C)C)Cc3ccco3)oc3ccccc23)cc1	GPR7 antag 28 (no result: zfTRPN1 agonist, TRPML3 agonist) | GPR7 antag conf inactive | MCHR1 antagonist 35
CN1CCCN(C(=O)c2cc(-c3ccc(Cl)c(Cl)c3Cl)nc3ccccc23)CC1	GPR7 antag 21 | GPR7 antag conf 31 | MCHR1 antagonist 39
COc1cc(OC)cc(C(=O)Nc2cccc3c2CCCC3)c1	GPR7 antag 32 (no result: zfTRPN1 agonist, TRPML3 agonist) | GPR7 antag conf inactive | MCHR1 antagonist inactive
CCc1ccccc1NC(=O)CN1C(=O)C2CCCN2c2ncc(Cl)cc21 (stereo not given)	GPR7 antag 38 | GPR7 antag conf 34 | MCHR1 antagonist inactive
c1ccc2c(c1)[nH]c1c(N3CCC4(CC3)OCCO4)ncnc12	none (no result: TAAR1 antag, TAAR1 ag)
O=C(CCSc1nnc(-c2ccncc2)o1)Nc1cccc(Cl)c1	none
COc1cccc(C(=O)NCCS(=O)(=O)N2CCN(C(=O)c3ccco3)CC2)c1	none (no result: GPR7 antag, zfTRPN1 agonist, TRPML3 agonist)
COc1ccc(OC)c(C(c2nnnn2C2CCCC2)N2CCN(c3ccccc3)CC2)c1 (stereo not given)	GPR7 antag 31 | GPR7 antag conf 24 | MCHR1 antagonist 41
Cc1cc(NC(=O)c2cc3ccccc3o2)ccc1NC(=O)c1ccccc1	none (no result: zfTRPN1 agonist, TRPML3 agonist)
CS(=O)(=O)c1ncc(Cl)c(C(=O)Nc2ccc(OC(F)F)cc2)n1	GPR7 antag 51 (no result: TAAR1 antag, TAAR1 ag, zfTRPN1 agonist, TRPML3 agonist) | GPR7 antag conf 88 | MCHR1 antagonist 94
O=C(CN1C(=O)/C(=C\c2cccc(Cl)c2)Sc2ccccc21)NCCCN1CCOCC1	GPR7 antag 25 (no result: zfTRPN1 agonist, TRPML3 agonist) | GPR7 antag conf 26 | MCHR1 antagonist 36
O=C(Nc1ccc(Cl)c(C(F)(F)F)c1)NC1CC2CCCC(C1)N2Cc1ccccc1 (stereo not given)	GPR7 antag 27 | GPR7 antag conf 45 | MCHR1 antagonist 87
COC(=O)[C@]12C[C@H](CC(=O)N3CCN(C(=O)c4ccco4)CC3)C(=O)N(Cc3ccccc3)C1=C[C@H](C1CCCC1)O[C@@H]2C	none (no result: LANA-H2A inh, GPR7 antag, zfTRPN1 agonist, TRPML3 agonist)
COC(=O)C1=C(C)N(Cc2ccc(C(F)(F)F)cc2)C(=NCc2ccccc2C(F)(F)F)NC1c1cccc(Cl)c1 (stereo not given)	none (no result: LANA-H2A inh, GPR7 antag, zfTRPN1 agonist, TRPML3 agonist)
CCOC(=O)C1=C(COC(=O)/C=C/c2ccc(OC)c(OC)c2)NC(=O)NC1C (stereo not given)	none (no result: GPR7 antag, zfTRPN1 agonist, TRPML3 agonist)
CC(C)CNS(=O)(=O)c1ccc(Br)cc1N1CCC[C@@H]1CO	none (no result: LANA-H2A inh, GPR7 antag, zfTRPN1 agonist, TRPML3 agonist)
O=C(CCCN1C(=O)/C(=C/c2cccs2)SC1=S)Nc1ccccn1	none
Clc1ccccc1-c1nnn(Cc2ccc(-c3nn[nH]n3)cc2)n1	GPR7 antag 24 | GPR7 antag conf 29 | MCHR1 antagonist inactive
CCO[C@@H]1OC(C(=O)NCc2ccccc2)=C[C@H](c2ccc3c(c2)OCO3)[C@H]1CCCO	none
Cc1cc(=O)oc2cc(OC(=O)c3ccco3)ccc12	none (no result: LANA-H2A inh)
O=S(=O)(c1ccc(Br)s1)N1CCN(c2ccnc3cc(Cl)ccc23)CC1	GPR7 antag 28 | GPR7 antag conf 37 | MCHR1 antagonist 29
O=C(c1cc(-c2ccc(F)cc2)on1)N1CCCCCC1	GPR7 antag 36 (no result: zfTRPN1 agonist, TRPML3 agonist) | GPR7 antag conf inactive | MCHR1 antagonist 26
CCOC(=O)N1CCN(C(=O)C[C@H]2C[C@@]3(C(=O)OC)C(=C[C@H](COCc4ccccc4)O[C@@H]3C)N(CCC3=CCCCC3)C2=O)CC1	none (no result: LANA-H2A inh, GPR7 antag, zfTRPN1 agonist, TRPML3 agonist)
CCCc1c(-c2ccc(F)cc2)ncn1CCc1ccccc1OC	none (no result: LANA-H2A inh, GPR7 antag, zfTRPN1 agonist, TRPML3 agonist)
Cc1[nH]nc2c1C(c1cccs1)C(C#N)=C(N)O2 (stereo not given)	GPR7 antag 40 | GPR7 antag conf inactive | MCHR1 antagonist inactive
CCOC(=O)C1=CCN(S(=O)(=O)c2cccc(Cl)c2)C1c1ccc(Cl)cc1 (stereo not given)	none (no result: LANA-H2A inh, GPR7 antag, zfTRPN1 agonist, TRPML3 agonist)
Cc1ccc(C(=O)NCC(c2ccco2)N2CCc3ccccc3C2)cc1C (stereo not given)	none (no result: GPR7 antag, zfTRPN1 agonist, TRPML3 agonist)
COc1ccccc1C(=O)Nc1c(C(=O)N(CCN(C)C)Cc2ccco2)oc2ccccc12	GPR7 antag 29 (no result: zfTRPN1 agonist, TRPML3 agonist) | GPR7 antag conf 48 | MCHR1 antagonist 62
CCCCC(=O)N(C)c1c(CC)nc2c(OCc3cccc(Cl)c3)cccn12	none (no result: LANA-H2A inh, GPR7 antag, zfTRPN1 agonist, TRPML3 agonist)
COc1cc(OC)c(CN2CCN(c3ccc(F)cc3)CC2)cc1Br	GPR7 antag 22 | GPR7 antag conf inactive | MCHR1 antagonist inactive
O=C(CSc1nnc(CNC(=O)c2ccccc2)o1)NCC1CCCO1 (stereo not given)	none (no result: zfTRPN1 agonist, TRPML3 agonist)
Cc1cccc(CS(=O)(=O)c2ncc(Cl)c(C(=O)Nc3c(C)cccc3C)n2)c1	GPR7 antag 51 (no result: LANA-H2A inh, zfTRPN1 agonist, TRPML3 agonist) | GPR7 antag conf 58 | MCHR1 antagonist 97
COc1ccccc1C(=O)Nc1ccc2c(C)cc(=O)oc2c1	GPR7 antag 42 (no result: zfTRPN1 agonist, TRPML3 agonist) | GPR7 antag conf inactive | MCHR1 antagonist inactive
O=C(Nc1ccccn1)Nc1ccccc1Cl	none (no result: zfTRPN1 agonist, TRPML3 agonist)
O=C(N/N=C/c1ccccc1)c1cc(-c2ccc3c(c2)OCO3)n[nH]1	GPR7 antag 23 | GPR7 antag conf inactive | MCHR1 antagonist 36
